What is called Ki is the dissociation constant of the complex between target and ligand, obtained from inhibition or displacement. High values mean a looser hold on the target, low ones a stronger hold on the target. As a reminder, the IC50 is the midpoint of a concentration-inhibition curve. Low values mean inhibition by little substance, high ones a need for much substance. As usually defined, the half-life is how long it takes for the measured level to halve. Lower therefore signals rapid decline. Usually bioavailability stands for dose-corrected exposure relative to a reference, in per cent. Low readings indicate little systemic uptake, high ones much systemic uptake. The clearance is the rate of elimination divided by the concentration. Low readings indicate inefficient removal, high ones efficient removal.

The record followed here is ChEMBL document CHEMBL1134406, “Azepanone-based inhibitors of human and rat cathepsin K” (J Med Chem, 2001).

SMILES strings stand for the structures. Where only a bound is given, the exact number is not on record here.

Data set [1] has as its target Cathepsin B (Homo sapiens, UniProt P07858). Put plainly: Inhibitory activity against Human cathepsin B.
Data set [2] concerns the target T1, Cathepsin K (Homo sapiens, UniProt P43235).
T1 sequence (P43235 whole entry): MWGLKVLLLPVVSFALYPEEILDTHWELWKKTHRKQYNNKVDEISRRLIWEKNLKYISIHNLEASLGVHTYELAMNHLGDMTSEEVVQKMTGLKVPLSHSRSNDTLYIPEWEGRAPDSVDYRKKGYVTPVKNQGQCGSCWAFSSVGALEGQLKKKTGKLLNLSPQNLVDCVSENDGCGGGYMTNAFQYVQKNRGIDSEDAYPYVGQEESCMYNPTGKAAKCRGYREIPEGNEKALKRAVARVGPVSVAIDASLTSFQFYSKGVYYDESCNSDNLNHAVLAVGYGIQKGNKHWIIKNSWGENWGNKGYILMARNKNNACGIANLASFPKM
Briefly: Inhibition of Human cathepsin K.

The target in data set [3] is Cathepsin S (Homo sapiens, UniProt P25774). Put plainly: Inhibitory activity against Human cathepsin S.
Data set [4] concerns the target T1, Cathepsin K. Briefly: In vitro IC50 value was measured using in situ cytochem assay.
The nature of data set [5]: half life period in male Sprague-Dawley rat. The format is ADME, organism-based. Particulars: in vivo. In a few lines: (§1)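 Crossover in rats over 2 study days, 2 days apart: 30-min IV infusion on day 1, oral bolus gavage in the same animals on day 2. Blood taken from lateral tail vein, plasma by centrifugation, drug quantified by LC/MS/MS (LLOQ 5–10 ng/mL). PK parameters from plasma concentration–time data by standard analysis.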

A short description of data set [6]: Bioavailability in rat (Sprague-Dawley) (male). Type of data set: ADME, organism-based. The note with it: in vivo. In a few lines: as §1
The target of data set [7] is Procathepsin L (Homo sapiens, UniProt P07711). Put plainly: Inhibitory activity against Human cathepsin L.
Data set [8] can be described thus: plasma clearance in male Sprague-Dawley rat. The format is ADME, organism-based. In a few lines:
as §1

For data set [9], the target named is T2, Cathepsin K (Rattus norvegicus, UniProt O35186).
T2 sequence (O35186 whole entry): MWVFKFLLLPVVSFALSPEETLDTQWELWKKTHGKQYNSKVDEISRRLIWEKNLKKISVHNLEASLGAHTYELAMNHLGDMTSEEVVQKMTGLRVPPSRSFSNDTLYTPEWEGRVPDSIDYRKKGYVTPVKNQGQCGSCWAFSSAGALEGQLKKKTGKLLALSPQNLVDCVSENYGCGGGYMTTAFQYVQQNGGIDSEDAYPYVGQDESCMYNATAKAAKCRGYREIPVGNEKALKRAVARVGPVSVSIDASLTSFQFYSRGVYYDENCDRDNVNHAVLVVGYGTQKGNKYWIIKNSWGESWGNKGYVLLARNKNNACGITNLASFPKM
Put plainly: Inhibitory activity against Rat cathepsin K.

The nature of data set [10]: Volume of distribution in male Sprague-Dawley rat. The format is ADME, organism-based. The note with it: in vivo, read-out: Vdss. A digest of the protocol:
as §1

Data set [11] in a line: volume distribution in male Sprague-Dawley rat. Particulars: in vivo, read-out: Vdss. The format is ADME, organism-based. A digest of the protocol: as §1

Cathepsin S, sequence (P25774 whole entry): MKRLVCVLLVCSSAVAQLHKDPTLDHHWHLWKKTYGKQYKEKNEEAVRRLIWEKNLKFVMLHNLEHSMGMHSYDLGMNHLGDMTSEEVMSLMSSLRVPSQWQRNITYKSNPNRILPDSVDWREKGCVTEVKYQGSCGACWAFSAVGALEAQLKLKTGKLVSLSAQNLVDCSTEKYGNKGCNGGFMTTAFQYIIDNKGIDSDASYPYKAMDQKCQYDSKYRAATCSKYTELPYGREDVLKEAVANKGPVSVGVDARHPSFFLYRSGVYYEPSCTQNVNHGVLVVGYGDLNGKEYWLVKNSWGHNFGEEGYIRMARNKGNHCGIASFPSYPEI
Procathepsin L, sequence (P07711 whole entry): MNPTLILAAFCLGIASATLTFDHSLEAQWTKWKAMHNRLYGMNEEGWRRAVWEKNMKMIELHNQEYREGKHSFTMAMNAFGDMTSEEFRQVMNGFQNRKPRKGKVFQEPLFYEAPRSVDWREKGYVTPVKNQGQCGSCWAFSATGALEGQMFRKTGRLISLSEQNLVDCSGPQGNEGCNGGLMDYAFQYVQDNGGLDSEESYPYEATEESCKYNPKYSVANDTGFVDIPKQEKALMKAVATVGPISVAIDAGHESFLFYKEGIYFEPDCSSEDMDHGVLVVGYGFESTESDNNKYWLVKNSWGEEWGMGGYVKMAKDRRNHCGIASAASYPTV

Consider `CC(C)C[C@H](NC(=O)OCc1ccccc1)C(=O)N1CCC(NC(=O)[C@@H](CC(C)C)NC(=O)OCc2ccccc2)C(=O)C1` (stereo partly drawn), for which the Ki in [1] stood at 440 nM; in data set [2], 2.6 nM.

Molecule `CC(C)C[C@H](NC(=O)OCc1ccccc1)C(=O)NCC(=O)CNC(=O)[C@H](CC(C)C)NC(=O)OCc1ccccc1` came in with a Ki in data set [3] of 890 nM.

With `CC(C)C[C@H](NC(=O)c1cc2cc(OCCN3CCOCC3)ccc2o1)C(=O)N[C@H]1CCCN(C(=O)Cc2cccc(-c3ccccn3)c2)CC1=O`, the Ki in data set [3] turned out to be 14 nM; in [1], 100 nM; in [7], 0.49 nM; in [2] it was 0.0048 nM; in data set [9] it was 4.8 nM. This molecule showed an IC50 in data set [4] of 30 nM. This molecule also registered a half-life in data set [5] of 338 min. This molecule also returned a bioavailability in data set [6] of 2.1%. In data set [8], this molecule yielded a clearance of 39.7 mL/min/kg. Also, the Vd in data set [10] turned out to be 1.29 L/kg.

As for `CC(C)C[C@H](NC(=O)OCc1ccccc1)C(=O)N[C@@H]1CCCN(C(=O)[C@H](CC(C)C)NC(=O)OCc2ccccc2)CC1=O`, the inhibitory constant (Ki) in [3] was found to be 97 nM; in data set [7], 290 nM; in [2], 15 nM.

In data set [5], `CC(C)C[C@H](NC(=O)c1cc2ccccc2o1)C(=O)N[C@H]1CCCN(S(=O)(=O)c2ccccn2)CC1=O` displayed a half-life of 29.8 min. For the same molecule, the Ki came out at 500 nM in data set [1], 2.2 nM in [7] and 60 nM in data set [9]. This molecule also displayed a bioavailability in data set [6] of 42.1%. Moreover, the clearance in data set [8] was found to be 49.2 mL/min/kg. Besides, in data set [10], the Vd was 1.86 L/kg.

The molecule `CC(C)C[C@H](NC(=O)c1cc2ccccc2o1)C(=O)NC1CCCN(S(=O)(=O)c2ccccn2)CC1O` (stereo partly drawn) yielded a Ki in data set [2] above 1000 nM.

Consider `CC(C)C[C@H](NC(=O)OCc1ccccc1)C(=O)N1CC(=O)C(NC(=O)[C@@H](CC(C)C)NC(=O)OCc2ccccc2)C1` (stereo partly drawn), for which the Ki is above 1000 nM in data set [1] and 2.3 nM in [2].

`CC(C)C[C@H](NC(=O)c1cc2cc(OCCN3CCOCC3)ccc2o1)C(=O)N[C@@H]1CCCN(C(=O)Cc2cccc(-c3ccccn3)c2)CC1=O` yielded a Ki in data set [2] of 4.7 nM.

For `CC(C)C[C@H](NC(=O)c1cc2ccccc2o1)C(=O)NCC(=O)CNS(=O)(=O)c1ccccn1`, in [11], the Vd came to 0.65 L/kg. In addition, the half-life in [5] came out at 27 min. The same molecule registered a bioavailability in [6] of 3.3%. Also, in data set [2], the Ki was 1.6 nM. Further, in data set [8], the clearance stood at 33.1 mL/min/kg.

`CC(C)C[C@H](NC(=O)OCc1ccccc1)C(=O)N1CCCC(NC(=O)[C@@H](CC(C)C)NC(=O)OCc2ccccc2)C(=O)C1` (stereo partly drawn) yielded a Ki in data set [2] of 30 nM. This counts as double-digit nanomolar.

Take `CC(C)C[C@H](NC(=O)c1cc2ccccc2o1)C(=O)N[C@@H](C)C(=O)CNS(=O)(=O)c1ccccn1`: the inhibitory constant (Ki) in data set [3] came out at 20 nM; in [1], 59 nM; in data set [2], 7.5 nM. Moreover, in data set [5], the half-life was 33.2 min. The molecule also gave a bioavailability in [6] of 3.2%. In data set [8], this molecule returned a clearance of 32.5 mL/min/kg. Moreover, in [10], the Vd turned out to be 0.71 L/kg.

Take `CC(C)C[C@H](NC(=O)c1cc2ccccc2o1)C(=O)N[C@@H]1CCCN(S(=O)(=O)c2ccccn2)CC1=O`: in data set [11], the Vd turned out to be 1.64 L/kg. This molecule also came in with a half-life in data set [5] of 33.2 min. This molecule showed a bioavailability in data set [6] of 9.7%. The clearance in [8] was 51.9 mL/min/kg.

For `CC(C)C[C@H](NC(=O)OCc1ccccc1)C(=O)NC1CCCN(C(=O)[C@H](CC(C)C)NC(=O)OCc2ccccc2)CC1=O` (stereo partly drawn), the results for the inhibitory constant (Ki) in [3], in [7] and in data set [2] were 26 nM, 47 nM and 2 nM, respectively.

On to `CC(C)C[C@H](NC(=O)c1cc2ccccc2o1)C(=O)N[C@@H](C)C(=O)CN(C)S(=O)(=O)c1ccccn1`, for which, in [11], the Vd stood at 1.15 L/kg. In data set [5], this molecule registered a half-life of 21.5 min. Also, the bioavailability in data set [6] worked out at 2.5%. Further, the affinity in [2], expressed as Ki, was 670 nM. Also, the clearance in data set [8] was 44.6 mL/min/kg.

In data set [2], `CC(C)C[C@H](NC(=O)c1cc2cc(OCCN3CCOCC3)ccc2o1)C(=O)NC1CCCN(C(=O)Cc2cccc(-c3ccccn3)c2)CC1O` (stereo partly drawn) displayed a Ki of 54 nM.
